ChEMBL document CHEMBL1135898, “Synthesis and antimycobacterial activity of 6-arylpurines: the requirements for the N-9 substituent in active antimycobacterial purines” (J Med Chem, 2002)
Converted amounts (≈) assume the structure as drawn.

Legend:
Type in all cases: functional
[1] = tested on: Mycobacterium tuberculosis; assay: Minimum Inhibitory Concentration against drug-resistant strain resistant to Ciprofloxacin
Method in brief: (§1)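 MICs by microplate alamar blue assay against M. tuberculosis strains resistant to isoniazid (ATCC 35822), rifampin (ATCC 35838), ethambutol, kanamycin or ciprofloxacin, drug-sensitive strain Erdman, and M. avium (ATCC 25291). MIC = minimum concentration giving 90% growth inhibition.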

[2] = tested on: Mycobacterium tuberculosis; assay: Minimum Inhibitory Concentration against drug-resistant strain resistant to Ethambutol; method in brief: as §1
[3] = tested on: Mycobacterium tuberculosis; assay: Minimum Inhibitory Concentration against drug-resistant strain resistant to Isoniazid; method in brief: as §1
[4] = tested on: Mycobacterium tuberculosis; assay: Minimum Inhibitory Concentration against drug-resistant strain resistant to Rifampin; method in brief: as §1

With `Clc1nc(-c2ccco2)c2ncn(Cc3ccccc3)c2n1` the MIC [1] was less than 0.39 µg/mL, the MIC [2] was less than 0.39 µg/mL and the MIC [3] was 3.13 µg/mL (≈ 10.1 µM). It also gave an MIC [4] of 1.56 µg/mL (≈ 5.02 µM).
